Data reported in ChEMBL document CHEMBL1158140, “Abietane diterpenoids from Salvia pachyphylla and S. clevelandii with cytotoxic activity against human cancer cell lines” (2006).

Tests used:
Type in all cases: functional
[1] = test system: HBL-100; test: Cytotoxicity against human HBL100 cells after 48 hrs by SRB assay; settings: HBL-100, 48 h
Procedure, shortened: (§1)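 RPMI 1640 with 5% heat-inactivated FCS and 2 mM L-glutamine, 37 °C, 5% CO2. Seeded per well at 6000 (SW1573, HBL-100), 7000 (A2780), 12 000 (WiDr) or 15 000 (T-47D). Triplicate, 1-100 µM from day 1 for 48 h; DMSO 0.25% v/v control. TCA-fixed, SRB OD 490 nm. Percentage growth from T0, T and control ODs gives GI50, mean ± SD of 3-5 experiments.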

[2] = test system: WiDr; test: Cytotoxicity against human WiDr cells after 48 hrs by SRB assay; procedure, shortened: as §1
[3] = test system: A2780; test: Cytotoxicity against human A2780 cells after 48 hrs by SRB assay; settings: A2780, 48 h; procedure, shortened: as §1
[4] = test system: T47D; test: Cytotoxicity against human T47D cells after 48 hrs by SRB assay; procedure, shortened: as §1
[5] = test system: SW1573; test: Cytotoxicity against human SW1573 cells after 48 hrs by SRB assay; settings: SW1573, 48 h; procedure, shortened: as §1

SMILES | GI50 [1] [µM] | GI50 [2] [µM] | GI50 [3] [µM] | GI50 [4] [µM] | GI50 [5] [µM]
COc1cc2c(cc1C(C)C)C(=O)C=C1C(C)(C)CCC[C@@]12C | 16 | 29 | 16 | 33 | 18
CC(C)c1cc2c(c(O)c1O)[C@@]13CCCC(C)(C)[C@@H]1C[C@@H]2OC3 | 4.6 | 32 | 5.4 | 32 | 22
CC(C)c1cc2c(c(O)c1O)[C@@]13CCCC(C)(C)[C@@H]1[C@@H](O)[C@@H]2OC3=O [ISOROSMANOL] | 17 | > 100 | 19 | > 100 | 23
CC(CO)c1cc2c(c(O)c1O)[C@@]13CCCC(C)(C)[C@@H]1C[C@@H]2OC3=O (stereo not given in full) | 3.6 | 28 | 3.6 | 35 | 9
CC(C)c1cc(C=O)c2c(c1O)OC(=O)[C@@]21CCCC(C)(C)[C@@H]1C=O [ROSMADIAL] | 26 | 59 | 36 | 48 | 32
CC(C)C1=C[C@]2(O)CC[C@H]3C(C)(C)CCC[C@]3(C)C2=CC1=O | 26 | 83 | 19 | 82 | 29
CC(C)C1=C[C@@]23CC[C@H]4C(C)(C)CCC[C@]4(CO2)C3=C(O)C1=O [PACHYPHYLLONE] | 22 | 36 | 14 | 32 | 23
CC(C)c1cc2c(c(O)c1O)[C@@]13CCCC(C)(C)[C@@H]1C[C@@H]2OC3=O [CARNOSOL] | 3.9 | 26 | 3.6 | 24 | 10
